Test results taken from paper PMC6175428 (Journal of Clinical Pharmacology, 2018).
Like-named read-outs stand apart in the source and are kept apart here.

What was measured:
[1] = Urine bioanalysis / renal clearance of semaglutide and SNAC; type: in vivo, human; conditions: for CLR (renal clearance): SNAC after 10th dose, geometric mean (CV)
Procedure, shortened: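 Urine was collected before dosing on day 1 and in fractions after the day-10 dose (0–4, 4–8, 16–24 and 24–36 h) and stored at −20°C. 1% Triton X-100 was added at 1 part per 9 parts urine. Semaglutide and SNAC were measured by the plasma LC-MS/MS assays, with ranges corrected by a factor of 1.111. Renal clearance was reported as the geometric mean (CV) per hepatic function group.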

[2] = subcutaneous once-daily liraglutide; cited from earlier work
[3] = type: in vivo, human; conditions: for CL/F (total apparent clearance): SNAC after 10th dose, geometric mean (CV)
Procedure, shortened: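 Adults with hepatic function graded by Child-Pugh took one oral tablet daily for 10 days: 5 mg for 5 days, then 10 mg for 5 days. Each tablet held 300 mg SNAC and was taken with 120 mL water after a ≥6 h fast. Plasma was sampled within 24 h after dosing on days 1 and 10 into K3-EDTA and stored at −20°C. LC-MS/MS used in-line solid-phase preparation and internal-standard peak area ratios, with an LLOQ of 5.00 ng/mL.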

[4] = system: plasma protein; test: Plasma protein binding of SNAC; type: in vitro ADME, human
Procedure, shortened: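 Plasma protein binding measured ex vivo by rapid equilibrium dialysis on blood drawn 30 minutes after the day-10 dose. Subjects with normal hepatic function or mild, moderate or severe hepatic impairment received the oral semaglutide/SNAC co-formulation for 10 consecutive days. Food and liquid were withheld for 30 minutes post-dose. The read-out is the fraction of unbound SNAC per subject, summarised as a median per group.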

[5] = mild hepatic impairment (n = 12)
[6] = moderate hepatic impairment (n = 12)
[7] = normal hepatic function (n = 24)
[8] = severe hepatic impairment (n = 8)

CC[C@H](C)[C@H](NC(=O)[C@H](Cc1ccccc1)NC(=O)[C@H](CCC(=O)O)NC(=O)[C@H](CCCCNC(=O)COCCOCCNC(=O)COCCOCCNC(=O)CC[C@H](NC(=O)CCCCCCCCCCCCCCCCC(=O)O)C(=O)O)NC(=O)[C@H](C)NC(=O)[C@H](C)NC(=O)[C@H](CCC(N)=O)NC(=O)CNC(=O)[C@H](CCC(=O)O)NC(=O)[C@H](CC(C)C)NC(=O)[C@H](Cc1ccc(O)cc1)NC(=O)[C@H](CO)NC(=O)[C@H](CO)NC(=O)[C@@H](NC(=O)[C@H](CC(=O)O)NC(=O)[C@H](CO)NC(=O)[C@@H](NC(=O)[C@H](Cc1ccccc1)NC(=O)[C@@H](NC(=O)CNC(=O)[C@H](CCC(=O)O)NC(=O)C(C)(C)NC(=O)[C@@H](N)Cc1cnc[nH]1)[C@@H](C)O)[C@@H](C)O)C(C)C)C(=O)N[C@@H](C)C(=O)N[C@@H](Cc1c[nH]c2ccccc12)C(=O)N[C@@H](CC(C)C)C(=O)N[C@H](C(=O)N[C@@H](CCCNC(=N)N)C(=O)NCC(=O)N[C@@H](CCCNC(=N)N)C(=O)NCC(=O)O)C(C)C [Semaglutide, reference compound]
Semaglutide in urine samples ([1]; subjects with normal hepatic function and all hepatic impairment groups): not detected

liraglutide
Drug exposure with impaired liver function [2]: not increased

O=C([O-])CCCCCCCNC(=O)c1ccccc1O.[Na+] [SNAC, sodium N‐(8‐[2‐hydroxybenzoyl]amino) caprylate]
CLR (renal clearance) [1, 5]: 0.075 (125.3) L/h
CLR (renal clearance) [1, 6]: 0.054 (73.98) L/h
CLR (renal clearance) [1, 7]: 0.076 (109.0) L/h
CLR (renal clearance) [1, 8]: 0.111 (88.52) L/h
Estimated mean CLR of SNAC, range across groups ([1]; range of estimated means with 95%CI across hepatic function groups): 0.052 [95%CI, 0.036–0.076]–0.096 [95%CI, 0.059–0.157] L/h
CL/F (total apparent clearance) [3, 5]: 195.6 (24.2) L/h
CL/F (total apparent clearance) [3, 6]: 105.1 (63.1) L/h
CL/F (total apparent clearance) [3, 7]: 275.8 (27.9) L/h
CL/F (total apparent clearance) [3, 8]: 78.5 (36.4) L/h
Median tmax of SNAC ([3]; across the 4 hepatic function groups): approximately 0.5 hours
Accumulation of SNAC ([3]; day 1 vs day 10 exposure, any hepatic function group): No accumulation
Median fraction of unbound SNAC ([4]; across the hepatic function groups, samples 30 minutes after dosing on day 10): less than 1%
Plasma protein binding of SNAC ([4]; all subjects across hepatic function groups): more than 99%
